Active and inactive are the calls of the source. The calls are words filed in the database; no cut-off is given here.
Key:
MDA-MB-231 [1] = experiment: Antiproliferative activity against human MDA-MB-231 cells expressing p53 R280K mutant assessed as inhibition of cell growth incubated for 72 hrs by WST-1 assay; assay type: functional, cell-based; conditions: MDA-MB-231, 72 h
How it was run: (§1)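 WST-1 proliferation assay. Compound diluted in DMSO and added to cells at 1% DMSO final. 4,000 cells/well in duplicate; DMSO-only wells as control, cell-free medium wells for background.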

MCF7 [2] = experiment: Antiproliferative activity against human MCF7 cells expressing WT p53 assessed as inhibition of cell growth at 10 to 50 uM incubated for 24 to 72 hrs by WST-1 assay; assay type: functional, cell-based; conditions: dose 10-50 µM, time 24-72 hrs
How it was run: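 WST-1 proliferation assay. Compound diluted in DMSO so that 10 μl of stock in 1 ml of cells (40,000 cells/ml) gives the test concentration at 1% DMSO. Cells plated at 4,000/well in duplicate and incubated at 37 °C for 24 h or 72 h. Result given as % of the 1% DMSO control.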

MDA-MB-231 [3] = experiment: Inhibition of colony formation in human MDA-MB-231 expressing p53 R280K mutant assessed as decrease in number of colonies at 1.5 to 24 uM incubated for 24 hrs followed by incubation in fresh medium for 10 days by methylene blue staining based analysis; assay type: functional, cell-based; conditions: dose 1.5-24 µM
How it was run: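 500 cells/well seeded 24 h before treatment. Cells exposed to compound or DMSO control for 24 h at 37 °C, then grown 10 days at 37 °C in RPMI with 10% FBS. Colonies fixed in methanol, stained with methylene blue and counted. Survival expressed as percent of DMSO control.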

MCF7 [4] = experiment: Induction of apoptosis in human MCF-7 cells expressing wild type p53 assessed increase in number of Annexin-V stained cells at 6 to 12 uM incubated for 24 hrs by AnnexinV-FITC and PI staining based flow cytometry; assay type: functional, cell-based; conditions: dose 6-12 µM
How it was run: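 24 h treatment, DMSO control. Cells scraped, washed in PBS, then given fluorochrome-conjugated Annexin V for 15 min at RT in the dark, followed by PI (0.1 µg/ml) in binding buffer. Read by flow cytometry on LSRFortessa. Annexin V-positive cells expressed relative to the DMSO control.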

MDA-MB-468 [5] = experiment: Induction of apoptosis in human MDA-MB-468 cells expressing p53 R273H mutant assessed as decrease in level of uncleaved PARP1 level at 6 to 12 uM measured after 24 hrs by western blotting analysis; assay type: functional, cell-based; conditions: dose 6-12 µM
How it was run: (§2)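 Cells treated with DMSO or compound at 6 or 12 µM for 24 h, then lysed in Tris-Cl pH 8.0/NaCl/glycerol/NP-40/EDTA buffer with protease inhibitors. 100 µg lysate resolved on 4-12% SDS-PAGE and blotted to PVDF. Probed with anti-PARP or anti-caspase 3, then HRP secondary and ECL. GAPDH reprobe as control.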

MCF7 [6] = experiment: Induction of apoptosis in human MCF7 cells expressing wild type p53 assessed as increase in cleaved PARP1 level at 6 to 12 uM measured after 24 hrs by western blotting analysis; assay type: functional, cell-based; conditions: dose 6-12 µM; how it was run: as §2
MDA-MB-468 [7] = experiment: Downregulation of p53 R273H mutant expression in human MDA-MB-468 cells at 6 to 12 uM measured after 24 hrs by immunoblot analysis; assay type: functional, cell-based; conditions: dose 6-12 µM
How it was run: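 24 h exposure to 6 or 12 μM, DMSO control. Lysis in Tris pH 8.0/NaCl/glycerol/NP-40/EDTA buffer with protease inhibitors. 20 µg (MDA-MB-231, MDA-MB-468) or 50 µg (MCF-7) of lysate run on 4-12% SDS-PAGE. Blot probed with p53 DO-1, GAPDH used for reprobe/loading. Triplicate experiments.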

[8] = system: Cellular tumor antigen p53 (Homo sapiens), P04637 [R280K]; experiment: Reactivation of transactivation function to p53 R280K mutant in human MDA-MB-231 cells assessed as increase in p21 mRNA expression at 6 uM incubated for 4 hrs by qRT-PCR analysis; assay type: cell-based; conditions: filed as activator
How it was run: (§3)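 Cells treated with DMSO or 6 µM test compound for 4 h. RNA extracted, cDNA synthesised, transcript measured by TaqMan qRT-PCR and normalised to GAPDH. Averages from triplicates of repeated experiments, with standard deviation.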

[9] = system: Cellular tumor antigen p53 (Homo sapiens), P04637 [R280K]; experiment: Reactivation of transactivation function to p53 R280K mutant in human MDA-MB-231 cells assessed as increase in NOXA mRNA expression at 6 uM incubated for 4 hrs by qRT-PCR analysis; assay type: cell-based; conditions: filed as activator; how it was run: as §3
[10] = system: Cellular tumor antigen p53 (Homo sapiens), P04637 [R273H]; experiment: Reactivation of transactivation function to p53 R273H mutant in human MDA-MB-468 cells assessed as increase in p21 mRNA expression at 6 uM incubated for 4 hrs by qRT-PCR analysis; assay type: cell-based; conditions: filed as activator; how it was run: as §3
[11] = target: Cellular tumor antigen p53 (Homo sapiens) (UniProt P04637); experiment: Activation of p53 in human MCF7 cells assessed as increase in p21 mRNA expression at 6 uM incubated for 4 hrs by qRT-PCR analysis; assay type: cell-based; conditions: filed as activator; how it was run: as §3
[12] = target: Cellular tumor antigen p53 (Homo sapiens) (UniProt P04637); experiment: Activation of p53 in human MCF7 cells assessed as increase in MDM2 mRNA expression at 6 uM incubated for 4 hrs by qRT-PCR analysis; assay type: cell-based; conditions: filed as activator; how it was run: as §3
[13] = system: Cellular tumor antigen p53 (Homo sapiens), P04637 [R273H]; experiment: Reactivation of transactivation function to p53 R273H mutant in human MDA-MB-468 cells assessed as increase in MDM2 mRNA expression at 6 uM incubated for 4 hrs by qRT-PCR analysis; assay type: cell-based; conditions: filed as activator; how it was run: as §3
MDA-MB-231 [14] = experiment: Effect on p53 R280K mutant mRNA expression in human MDA-MB-231 cells at 6 uM measured after 4 hrs by qRT-PCR analysis; assay type: functional, cell-based; how it was run: as §3
MDA-MB-468 [15] = experiment: Effect on p53 R273H mutant mRNA expression in human MDA-MB-468 cells at 6 uM measured after 4 hrs by qRT-PCR analysis; assay type: functional, cell-based; how it was run: as §3
CCD-841CoN = experiment: Cytotoxicity against human CCD841 cells harboring wild type p53 assessed as inhibition of cell growth at 10 to 50 uM incubated for 24 to 72 hrs by WST-1 assay; assay type: functional, cell-based; conditions: dose 10-50 µM, time 24-72 hrs
MDA-MB-468 [16] = experiment: Antiproliferative activity against human MDA-MB-468 cells expressing p53 R273H mutant assessed as inhibition of cell growth incubated for 24 to 72 hrs by WST-1 assay; assay type: functional, cell-based; how it was run: as §1
MDA-MB-231 [17] = experiment: Induction of apoptosis in human MDA-MB-231 cells expressing p53 R280K mutant assessed as increase in level of cleaved PARP1 level at 6 to 12 uM measured after 24 hrs by western blotting analysis; assay type: functional, cell-based; conditions: dose 6-12 µM; how it was run: as §2
MCF7 [18] = experiment: Upregulation of p53 expression in human MCF7 cells at 6 to 12 uM measured after 24 hrs by immunoblot analysis; assay type: functional, cell-based; conditions: dose 6-12 µM
How it was run: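 Cells treated with DMSO or compound at 6 or 12 µM for 24 h and lysed. 50 µg MCF-7 lysate resolved by SDS-PAGE and probed with p53 DO-1 antibody. Reprobed with anti-GAPDH as loading control. Run in triplicate.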

MCF7 [19] = experiment: Upregulation of p53 mRNA expression in human MCF7 cells at 6 uM measured after 4 hrs by qRT-PCR analysis; assay type: functional, cell-based; how it was run: as §3
MDA-MB-231 [20] = experiment: Downregulation of p53 R280K mutant expression in human MDA-MB-231 cells at 6 to 12 uM measured after 24 hrs by immunoblot analysis; conditions: dose 6-12 µM

| SMILES | IC50 (MDA-MB-231 [1]) | Activity (MCF7 [2]) | inhibition (MDA-MB-231 [3]) | Activity (MCF7 [4]) | Activity (MDA-MB-468 [5]) | Activity (MCF7 [6]) | inhibition (MDA-MB-468 [7]) | Activity [8] | Activity [9] | Activity [10] | Activity [11] | Activity [12] | Activity [13] | Activity (MDA-MB-231 [14]) | Activity (MDA-MB-468 [15]) | Activity (CCD-841CoN) | IC50 (MDA-MB-468 [16]) | Activity (MDA-MB-231 [17]) | Activity (MCF7 [18]) | Activity (MCF7 [19]) | also measured |
| --- | --- | --- | --- | --- | --- | --- | --- | --- | --- | --- | --- | --- | --- | --- | --- | --- | --- | --- | --- | --- | --- |
| S=C=NCCCC12CC3CC(CC(C3)C1)C2 | 12 µM | Active | Active | inactive | Active | inactive | Active | Active | Active | Active | Active | Active | Active | inactive | inactive | inactive | 12 µM | Active | inactive | Active | p53 R280K downregulation (active/not active) (MDA-MB-231 [20]): Active |
| [Se]=C=NCCC12CC3CC(CC(C3)C1)C2 | 6 µM | Active | Active | inactive | Active | inactive | Active | Active | Active | Active | Active | Active | Active | inactive | inactive | inactive | 6 µM | Active | Active | Active | p53 R280K downregulation (active/not active) (MDA-MB-231 [20]): Active |

— ChEMBL document CHEMBL5038582, “Adamantyl Isothiocyanates as Mutant p53 Rescuing Agents and Their Structure-Activity Relationships” (J Med Chem, 2021)
